Assay results: ChEMBL document CHEMBL4392839, “Syntheses and bioactivities of songorine derivatives as novel G protein-coupled receptor antagonists” (Bioorg Med Chem, 2019)

Experiments:
[1] = Antagonist activity at mouse GPCR by double antibody sandwich ELISA
Summary of the method: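 Double-antibody sandwich ELISA measuring mouse GPCR content, with a GPCR standard. Sample was mixed with diluted standard (37 ℃, 10 min), added to antibody-coated wells, then HRP conjugate was added (37 ℃, 30 min), followed by chromogens A and B and stop solution. OD450 was read within 5 min. Tested at 10 ng/L, 1 ng/mL, 0.1 μg/mL and 10 μg/mL, 30% DMSO in well. Percent inhibition versus no-inhibitor control (100%) from three independent experiments; IC50 from absorbance.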

[2] = species: Mus musculus; experiment: Antagonist activity at mouse GPCR at 10 ng/L by double antibody sandwich ELISA relative to control

SMILES | IC50 [1] [nM] | inhibition [2] [%]
C=C1[C@H]2C[C@@]3([C@@H]1OC(C)=O)[C@@H](CC2=O)[C@@]12[C@@H]4[C@@H]3C[C@@H]1[C@@](C)(CC[C@@H]2O)CN4CC | 2.62 | 48.6
C=C1[C@H]2C[C@@]3([C@@H]1OC(=O)/C=C/c1ccccc1)[C@@H](CC2=O)[C@@]12[C@@H]4[C@@H]3C[C@@H]1[C@@](C)(CC[C@@H]2O)CN4CC | 0.29 | 57.1
C=C1[C@H]2C[C@@]3([C@@H]1O)[C@@H](C/C2=N/O)[C@@]12[C@@H]4[C@@H]3C[C@@H]1[C@@](C)(CC[C@@H]2O)CN4CC | 0.55 | 73.3
C=C1C(=O)[C@]23C[C@H]1C(=O)C[C@H]2[C@@]12C(=O)CC[C@@]4(C)CN(CC)[C@H]1[C@@H]3C[C@H]42 | > 10 | 34.6
C=C1[C@H]2C[C@@]3([C@@H]1OC(=O)COCC)[C@@H](CC2=O)[C@@]12[C@@H](OC(=O)COCC)CC[C@@]4(C)CN(CC)[C@H]1[C@@H]3C[C@H]42 | 5.91 | 55
C=C1[C@H]2C[C@@]3([C@@H]1OC(=O)CC)[C@@H](C/C2=N/OC(=O)CC)[C@@]12[C@@H](OC(=O)CC)CC[C@@]4(C)CN(CC)[C@H]1[C@@H]3C[C@H]42 | > 10 | 36.4
C=C1[C@H]2C[C@@]3([C@@H]1O)[C@@H](C/C2=N/NS(=O)(=O)c1ccc(C)cc1)[C@@]12[C@@H]4[C@@H]3C[C@@H]1[C@@](C)(CC[C@@H]2O)CN4CC | > 10 | 37.7
C=C1[C@H]2C[C@@]3([C@@H]1O)[C@@H](C[C@H]2O)[C@@]12[C@@H]4[C@@H]3C[C@@H]1[C@@](C)(CC[C@@H]2O)CN4CC | > 10 | 46.3
C=C1[C@H]2C[C@@]3([C@@H]1O)[C@@H](CC2=O)[C@@]12[C@@H]4[C@@H]3C[C@@H]1[C@@](C)(CC[C@@H]2O)CN4CC | 3.21 | 62.8
C=C1[C@H]2C[C@@]3([C@@H]1OC(=O)CC)[C@@H](C/C2=N/OC(=O)CC)[C@@]12[C@@H]4[C@@H]3C[C@@H]1[C@@](C)(CC[C@@H]2O)CN4CC | 3.65 | 50.3
CCN1C[C@]2(C)CC[C@H](O)[C@]34[C@@H]1[C@H](C[C@H]23)[C@@]12C[C@@H](C(=O)C[C@H]14)C(CO)(OC(=O)c1cccc(Cl)c1)[C@H]2O (stereo not given in full) | 0.23 | 68.7
C=C1[C@H]2C[C@@]3([C@@H]1OC(=O)c1ccccc1)[C@@H](CC2=O)[C@@]12[C@@H]4[C@@H]3C[C@@H]1[C@@](C)(CC[C@@H]2O)CN4CC | 4.5 | 37.7
C=C1[C@H]2C[C@@]3([C@@H]1OC(C)=O)[C@@H](CC2=O)[C@@]12[C@@H](OC(C)=O)CC[C@@]4(C)CN(CC)[C@H]1[C@@H]3C[C@H]42 | 0.51 | 65.2
C=C1C(=O)[C@]23C[C@H]1C(=O)C[C@H]2[C@@]12[C@@H]4[C@@H]3C[C@@H]1[C@@](C)(CC[C@@H]2O)CN4CC | 9.99 | 54.6
C=C1[C@H]2C[C@@]3([C@@H]1O)[C@@H](C[C@@H]2O)[C@@]12[C@@H]4[C@@H]3C[C@@H]1[C@@](C)(CC[C@@H]2O)CN4CC | > 10 | 39.4
C=C1[C@H]2C[C@@]3([C@@H]1S)[C@@H](CC2=S)[C@@]12[C@@H]4[C@@H]3C[C@@H]1[C@@](C)(CC[C@@H]2S)CN4CC | > 10 | 39.3
C=C1[C@H]2C[C@@]3([C@@H]1OC(=O)COC)[C@@H](CC2=O)[C@@]12[C@@H](OC(=O)COC)CC[C@@]4(C)CN(CC)[C@H]1[C@@H]3C[C@H]42 | 0.08 | 85.3
C=C1[C@H]2C[C@@]3([C@@H]1OC(=O)CCC)[C@@H](CC2=O)[C@@]12[C@@H](OC(=O)CCC)CC[C@@]4(C)CN(CC)[C@H]1[C@@H]3C[C@H]42 | 0.14 | 77.4
C=C1[C@H]2C[C@@]3([C@@H]1OC(=O)CC)[C@@H](CC2=O)[C@@]12[C@@H](OC(=O)CC)CC[C@@]4(C)CN(CC)[C@H]1[C@@H]3C[C@H]42 | 0.59 | 65.9
C=C1[C@H]2C[C@@]3([C@@H]1OC(=O)CCC)[C@@H](CC2=O)[C@@]12[C@@H]4[C@@H]3C[C@@H]1[C@@](C)(CC[C@@H]2O)CN4CC | 8.68 | 49.8
